From ChEMBL document CHEMBL1208778, “Synthesis and anti-cancer activity of chalcone linked imidazolones” (2010)
Activity calls are given as the source filed them. The rule behind the calls is not given here.

What was measured:
SF-539 = assay: Growth inhibition of human SF539 cells; format: functional
Procedure, shortened: (§1)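 Five-dose testing was run within the NCI (Bethesda) in vitro Anticancer Screen Program on a panel of 53 human tumour cell lines from nine cancer types. Growth inhibition is reported as GI50.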

HCC 2998 = assay: Growth inhibition of human HCC2998 cells; format: functional; procedure, shortened: as §1
A549 = assay: Growth inhibition of human A549 cells; format: functional; procedure, shortened: as §1
NCI-H322M = assay: Growth inhibition of human NCI-H322M cells; format: functional; procedure, shortened: as §1
K562 = assay: Growth inhibition of human K562 cells; format: functional; procedure, shortened: as §1
KM12 = assay: Growth inhibition of human KM12 cells; format: functional; procedure, shortened: as §1
Malme-3M = assay: Growth inhibition of human MALME-3M cells; format: functional; procedure, shortened: as §1
CAKI-1 = assay: Growth inhibition of human Caki1 cells; format: functional; procedure, shortened: as §1
SW-620 = assay: Growth inhibition of human SW620 cells; format: functional
Procedure, shortened: (§2)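 Compounds that passed a preliminary screen were tested at five doses in the NCI (Bethesda) in vitro Anticancer Screen Program against a 53-line human tumour panel spanning leukemia, lung, colon, CNS, melanoma, ovarian, renal, prostate and breast. Growth inhibition is reported as GI50.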

U-251 = assay: Growth inhibition of human U251 cells; format: functional; procedure, shortened: as §2
M14 = assay: Growth inhibition of human M14 cells; format: functional; procedure, shortened: as §1
NCI-H460 = assay: Growth inhibition of human NCI-H460 cells; format: functional; procedure, shortened: as §1
SNB-19 = assay: Growth inhibition of human SNB19 cells; format: functional; procedure, shortened: as §2
MCF7 [1] = assay: Cell cycle arrest in human MCF7 cells assessed as accumulation at G2/M phase at 10 uM after 24 hrs by FACS analysis; format: functional
Procedure, shortened: (§3)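 MCF-7 breast carcinoma cells were exposed to 10 µM test compound for 24 h, with DMSO as the vehicle control. Cell-cycle distribution was read by FACS as the percentage of cells in G0, G1, S and G2/M.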

MCF7 [2] = assay: Induction of apoptosis in human MCF7 cells assessed as decrease in procaspase 7 level at 30 uM after 24 hrs by Western blot analysis; format: functional, cell-based
Procedure, shortened: (§4)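 MCF-7 breast carcinoma cells were exposed to 30 µM compound for 24 h, with CA-4 as positive control. Cell lysates were then immunoblotted with antibodies to procaspase-7 and cleavage-specific PARP, using β-actin as loading control.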

MCF7 [3] = assay: Growth inhibition of human MCF7 cells; format: functional; procedure, shortened: as §1
SNB-75 = assay: Growth inhibition of human SNB75 cells; format: functional; procedure, shortened: as §2
EKVX = assay: Growth inhibition of human EKVX cells; format: functional; procedure, shortened: as §1
MCF7 [4] = assay: Cell cycle arrest in human MCF7 cells assessed as accumulation at G0 phase at 30 uM after 24 hrs by FACS analysis; format: functional
Procedure, shortened: (§5)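 MCF-7 cells were treated at 30 µM for 24 h alongside a DMSO control. Fractions in G0, G1, S and G2/M phases were measured by FACS, and values are means of three experiments.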

RXF 393 = assay: Growth inhibition of human RXF393 cells; format: functional; procedure, shortened: as §1
UACC-257 = assay: Growth inhibition of human UACC257 cells; format: functional; procedure, shortened: as §2
NCI-H23 = assay: Growth inhibition of human NCI-H23 cells; format: functional; procedure, shortened: as §1
SN12C = assay: Growth inhibition of human SN12C cells; format: functional; procedure, shortened: as §2
T47D = assay: Growth inhibition of human T47D cells; format: functional; procedure, shortened: as §2
PC-3 = assay: Growth inhibition of human PC3 cells; format: functional; procedure, shortened: as §1
UACC-62 = assay: Growth inhibition of human UACC62 cells; format: functional; procedure, shortened: as §2
ACHN = assay: Growth inhibition of human ACHN cells; format: functional; procedure, shortened: as §1
[5] = Growth inhibition of human Hs 578T cells; format: functional; procedure, shortened: as §1
HOP-92 = assay: Growth inhibition of human HOP92 cells; format: functional; procedure, shortened: as §1
MCF7 [6] = assay: Induction of apoptosis in human MCF7 cells assessed as […] in PARP cleavage at 30 uM after 24 hrs by Western blot analysis; format: functional, cell-based; procedure, shortened: as §4
NCI-H522 = assay: Growth inhibition of human NCI-H522 cells; format: functional; procedure, shortened: as §1
MCF7 [7] = assay: Cell cycle arrest in human MCF7 cells assessed as accumulation at S phase at 10 uM after 24 hrs by FACS analysis; format: functional; procedure, shortened: as §3
MCF7 [8] = assay: Cell cycle arrest in human MCF7 cells assessed as accumulation at G1 phase at 10 uM after 24 hrs by FACS analysis; format: functional; procedure, shortened: as §3
LOX IMVI = assay: Growth inhibition of human LOXIMVI cells; format: functional; procedure, shortened: as §1
SF-295 = assay: Growth inhibition of human SF295 cells; format: functional; procedure, shortened: as §1
NCI-H226 = assay: Growth inhibition of human NCI-H226 cells; format: functional; procedure, shortened: as §1
UO-31 = assay: Growth inhibition of human UO31 cells; format: functional; procedure, shortened: as §2
NCI/ADR-RES = assay: Growth inhibition of human NCI/ADR-RES cells; format: functional; procedure, shortened: as §1
SF-268 = assay: Growth inhibition of human SF268 cells; format: functional; procedure, shortened: as §1
MCF7 [9] = assay: Cell cycle arrest in human MCF7 cells assessed as accumulation at S phase at 30 uM after 24 hrs by FACS analysis; format: functional; procedure, shortened: as §5
MCF7 [10] = assay: Cell cycle arrest in human MCF7 cells assessed as accumulation at G1 phase at 30 uM after 24 hrs by FACS analysis; format: functional; procedure, shortened: as §5
OVCAR-3 = assay: Growth inhibition of human OVCAR-3 cells; format: functional; procedure, shortened: as §1
MDA-MB-231 = assay: Growth inhibition of human MDA-MB-231 cells; format: functional; procedure, shortened: as §1
OVCAR-4 = assay: Growth inhibition of human OVCAR4 cells; format: functional; procedure, shortened: as §1
MCF7 [11] = assay: Cell cycle arrest in human MCF7 cells assessed as accumulation at G0 phase at 10 uM after 24 hrs by FACS analysis; format: functional; procedure, shortened: as §3
HCT-15 = assay: Growth inhibition of human HCT15 cells; format: functional; procedure, shortened: as §1
SK-MEL-2 = assay: Growth inhibition of human SK-MEL-2 cells; format: functional; procedure, shortened: as §1
[12] = Growth inhibition of human RPMI8266 cells; format: functional; procedure, shortened: as §1
A498 = assay: Growth inhibition of human A498 cells; format: functional; procedure, shortened: as §1
HCT-116 = assay: Growth inhibition of human HCT116 cells; format: functional; procedure, shortened: as §1
BT-549 = assay: Growth inhibition of human BT549 cells; format: functional; procedure, shortened: as §1
OVCAR-8 = assay: Growth inhibition of human OVCAR8 cells; format: functional; procedure, shortened: as §1
786-0 = assay: Growth inhibition of human 786-0 cells; format: functional; procedure, shortened: as §1
SK-OV-3 = assay: Growth inhibition of human SKOV3 cells; format: functional; procedure, shortened: as §2
SK-MEL-5 = assay: Growth inhibition of human SK-MEL-5 cells; format: functional; procedure, shortened: as §1
COLO 205 = assay: Growth inhibition of human COLO205 cells; format: functional; procedure, shortened: as §1
TK-10 = assay: Growth inhibition of human TK10 cells; format: functional; procedure, shortened: as §2
MCF7 [13] = assay: Cell cycle arrest in human MCF7 cells assessed as accumulation at G2/M phase at 30 uM after 24 hrs by FACS analysis; format: functional; procedure, shortened: as §5
HOP-62 = assay: Growth inhibition of human HOP62 cells; format: functional; procedure, shortened: as §1
SK-MEL-28 = assay: Growth inhibition of human SK-MEL-28 cells; format: functional; procedure, shortened: as §1
HT-29 = assay: Growth inhibition of human HT-29 cells; format: functional; procedure, shortened: as §1
MDA-MB-435 = assay: Growth inhibition of human MDA-MB-435 cells; format: functional; procedure, shortened: as §1
OVCAR-5 = assay: Growth inhibition of human OVCAR5 cells; format: functional; procedure, shortened: as §1

GI50 (HCC 2998): 1510 nM | GI50 (A549): 3850 nM | GI50 (NCI-H322M): 3390 nM | GI50 (K562): 2040 nM | GI50 (SW-620): 2290 nM | GI50 (U-251): 2110 nM | GI50 (NCI-H460): 1950 nM | GI50 (MCF7 [3]): 1550 nM | GI50 (NCI-H23): 2020 nM | GI50 (T47D): 2700 nM | GI50 (PC-3): 2520 nM | GI50 (ACHN): 2500 nM | GI50 (NCI-H522): 2360 nM | GI50 (NCI-H226): 2600 nM | GI50 (OVCAR-3): 2290 nM | GI50 (MDA-MB-231): 3360 nM | GI50 (OVCAR-4): 5190 nM | GI50 (HCT-15): 2730 nM | GI50 (SK-MEL-2): 3650 nM | GI50 (HCT-116): 1400 nM | GI50 (BT-549): 2780 nM | GI50 (OVCAR-8): 4110 nM | GI50 (786-0): 1350 nM | GI50 (SK-OV-3): 3760 nM | GI50 (SK-MEL-5): 1590 nM | GI50 (COLO 205): 2210 nM | GI50 (SK-MEL-28): 1850 nM | GI50 (HT-29): 3770 nM | GI50 (MDA-MB-435): 2140 nM | GI50 (OVCAR-5): 2040 nM
Compound: COc1cc(/C=C/C(=O)c2cccc(-n3cc(-c4ccccc4)[nH]c3=O)c2)ccc1O
GI50 (SF-539): 1910 nM | GI50 (KM12): 1610 nM | GI50 (Malme-3M): 2670 nM | GI50 (CAKI-1): 2190 nM | GI50 (M14): 2610 nM | GI50 (SNB-19): 2960 nM | Activity (MCF7 [1]): 48.85% | Activity (MCF7 [2]): Active | GI50 (SNB-75): 3900 nM | GI50 (EKVX): 3900 nM | Activity (MCF7 [4]): 40.05% | GI50 (RXF 393): 2270 nM | GI50 (UACC-257): 6810 nM | GI50 (SN12C): 3310 nM | GI50 (UACC-62): 2010 nM | GI50 [5]: 4160 nM | GI50 (HOP-92): 2270 nM | Activity (MCF7 [6]): Active | Activity (MCF7 [7]): 14.13% | Activity (MCF7 [8]): 25.85% | GI50 (LOX IMVI): 1880 nM | GI50 (SF-295): 3040 nM | GI50 (UO-31): 2180 nM | GI50 (NCI/ADR-RES): 2920 nM | GI50 (SF-268): 2070 nM | Activity (MCF7 [9]): 2.41% | Activity (MCF7 [10]): 49.91% | Activity (MCF7 [11]): 11.17% | GI50 [12]: 1670 nM | GI50 (A498): 1680 nM | GI50 (TK-10): 5290 nM | Activity (MCF7 [13]): 7.63% | GI50 (HOP-62): 1480 nM
